ChEMBL document CHEMBL1145896, “5-Substituted-2,4-diamino-6-[2-(phosphonomethoxy)ethoxy]pyrimidines-acyclic nucleoside phosphonate analogues with antiviral activity” (J Med Chem, 2003)

What was measured:
Human alphaherpesvirus 3 [1] = test: Antiviral activity against 07/1 strain of VZV in HEL ([…]) cells.; type: functional, organism-based
How it was run: (§1)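 Inhibition of virus-induced cytopathicity. HSV-1 and HSV-2 were tested in E6SM cells; VZV and CMV in HEL cells. Confluent monolayers were inoculated with 100 CCID50 of virus. After 1–2 h adsorption, residual virus was removed and compound was added at serial concentrations (400, 200, 100, ... μg/mL). Cytopathicity was scored once untreated infected controls reached complete CPE.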

Cytomegalovirus [2] = test: Antiviral activity against AD169 strain of cytomegalovirus (CMV) in HEL ([…]) cells.; type: functional, organism-based; how it was run: as §1
CCRF-CEM = test: Cytotoxicity against CEM (human lymphoblastic leukemia) cells in vitro.; type: functional
Cytomegalovirus [3] = test: Antiviral activity against Davis strain of cytomegalovirus (CMV) in HEL ([…]) cells.; type: functional, organism-based; how it was run: as §1
[4] = Antiviral activity against G strain of HSV-2 in E6SM cells.; type: functional, cell-based, herpes simplex virus; how it was run: as §1
[5] = Antiviral activity against vaccinia virus in HEL ([…]) cells.; type: functional, cell-based
[6] = test system: Human immunodeficiency virus 1; test: Antiviral activity against HIV-1 (IIIB) in CEM (human leukemia) cells.; type: functional, organism-based; conditions: ccrf-cem
How it was run: (§2)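 Human CEM cells (~3 × 10^5 cells/mL) were infected with 100 CCID50 per mL of HIV-1 (IIIB) or HIV-2 (ROD) and seeded into wells containing compound dilutions. After 4 days at 37 °C, syncytium (giant cell) formation was examined microscopically.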

[7] = test system: Human immunodeficiency virus 2; test: Antiviral activity against HIV-2 (ROD) in CEM (human leukemia) cells.; type: functional, organism-based; conditions: ccrf-cem; how it was run: as §2
[8] = Antiviral activity against KOS strain of HSV-1 in E6SM cells.; type: functional, cell-based, herpes simplex virus; how it was run: as §1
[9] = test system: Moloney murine sarcoma virus; test: Antiviral activity against murine sarcoma virus; type: functional, organism-based
How it was run: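 Murine C3H/3T3 embryo fibroblasts were seeded at 5 × 10^5 cells/mL. After 24 h, cells were infected with 80 focus-forming units of MSV (from mouse tumours) for 90–120 min at 37 °C. Medium was then replaced by fresh medium containing varied compound concentrations, and MSV-induced transformation was the read-out.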

Human alphaherpesvirus 3 [10] = test: Antiviral activity against OKA strain of VZV in HEL ([…]) cells.; type: functional, organism-based; set-up: unit not given here; how it was run: as §1
[11] = Antiviral activity against KOS strain of HSV-1; ND=No data; type: functional, herpes simplex virus
How it was run: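 Confluent E6SM cell cultures in 96-well plates were inoculated with 100 CCID50 virus. After 1–2 h adsorption, inoculum was removed and test compound was added at 400, 200, 100, ... µg/mL.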

| Compound | EC50 (Human alphaherpesvirus 3 [1]) [uM ml-1] | EC50 (Cytomegalovirus [2]) [uM ml-1] | CC50 (CCRF-CEM) [µM] | EC50 (Cytomegalovirus [3]) [uM ml-1] | EC50 [4] [uM ml-1] | EC50 [5] [uM ml-1] | EC50 [6] [uM ml-1] | EC50 [7] [uM ml-1] | EC50 [8] [uM ml-1] | EC50 [9] [uM ml-1] | EC50 (Human alphaherpesvirus 3 [10]) | EC50 [11] [uM ml-1] |
| --- | --- | --- | --- | --- | --- | --- | --- | --- | --- | --- | --- | --- |
| CCOC(=O)Cc1c(N)nc(N)n(CCOCP(=O)(O)O)c1=O | > 0.15 | > 0.15 | > 300 | > 0.15 | > 1.2 | > 1.2 | > 0.3 | 0.11 | > 1.2 | 0.011 | > 0.15 |  |
| Nc1nc(N)c(Cc2ccccc2)c(OCCOCP(=O)(O)O)n1 | > 0.15 | > 0.15 | > 300 | > 0.15 |  | > 1.2 | > 0.3 | > 0.3 | > 1.2 | > 1.12 | > 0.15 |  |
| N#CCc1c(N)nc(N)nc1OCCOCP(=O)(O)O | 0.11 | > 0.15 | > 300 | > 0.15 | > 1.2 | > 1.2 | > 0.3 | > 0.3 | > 1.2 | 0.3 | 0.14 |  |
| Nc1nc(N)c(Br)c(OCCOCP(=O)(O)O)n1 | > 0.15 | > 0.15 | > 300 |  | 0.7 | 0.7 | 0.0073 | 0.0095 | 0.7 | 0.007 |  |  |
| Nc1nc(N)n(CCOCP(=O)(O)O)c(=O)c1-c1ccccc1 | > 0.15 | > 0.15 | > 300 | > 0.15 | > 1.2 | > 1.2 | > 0.3 | > 0.3 | > 1.2 | > 1.12 | > 0.15 |  |
| C=CCc1c(N)nc(N)n(CCOCP(=O)(O)O)c1=O | > 0.15 | > 0.15 | > 300 | > 0.15 | 0.77 | > 1.2 | > 0.3 | > 0.3 | > 1.2 | > 1.12 | > 0.15 |  |
| C=CCc1c(N)nc(N)nc1OCCOCP(=O)(O)O | > 0.15 | > 0.15 | > 300 | > 0.15 | 0.79 | > 1.2 | > 0.3 | > 0.3 | > 1.2 | > 1.12 | > 0.15 |  |
| Nc1nc(N)c(Cl)c(OCCOCP(=O)(O)O)n1 |  | > 0.12 | 300 | > 0.6 | > 1.2 | > 1.2 | 0.0031 | 0.0044 | > 1.2 | 0.0028 |  |  |
| Nc1nc(N)n(CCOCP(=O)(O)O)c(=O)c1CC(=O)O | > 0.15 | > 0.15 | > 300 | > 0.15 | > 1.2 | > 1.2 | > 0.3 | > 0.3 | > 1.2 | 0.082 | > 0.15 |  |
| Nc1nc(N)n(CCOCP(=O)(O)O)c(=O)c1Cc1ccccc1 | > 0.15 | > 0.15 | > 300 | > 0.15 | > 1.2 | > 1.2 | > 0.3 | > 0.3 | > 1.2 | > 1.12 | > 0.15 |  |
| Nc1nc(N)c(-c2ccccc2)c(OCCOCP(=O)(O)O)n1 | > 0.15 | > 0.15 | > 300 | > 0.15 | > 1.2 | > 1.2 | > 0.3 | > 0.3 | > 1.2 | > 1.12 | > 0.15 |  |
| Nc1nc(N)c(CC(=O)O)c(OCCOCP(=O)(O)O)n1 | > 0.15 | > 0.15 | > 300 | > 0.15 | > 1.2 | > 1.2 | > 0.3 | > 0.3 | > 1.2 | 0.046 | > 0.15 |  |
| Nc1cc(OCCOCP(=O)(O)O)nc(N)n1 | 0.0095 | > 0.19 | 42 | > 0.19 | 0.033 | 0.18 | 0.003 | 0.0016 | 0.025 | 0.00015 | 0.0045 |  |
| Cc1c(N)nc(N)nc1OCCOCP(=O)(O)O | 0.042 | > 0.15 | 15 | > 0.15 | > 1.2 | > 1.2 | 0.00043 | 0.00031 | > 1.2 | 0.00022 | 0.018 |  |
| Nc1cc(OC[C@H](CO)OCP(=O)(O)O)nc(N)n1 | 0.00024 | 0.13 | 23 | 0.12 | 0.017 | 0.0065 | > 0.014 | 0.014 | 0.0048 | > 0.0027 | 0.00017 |  |
| CCOC(=O)Cc1c(N)nc(N)nc1OCCOCP(=O)(O)O | > 0.15 | > 0.15 | > 300 | > 0.15 | > 1.2 | > 1.2 | > 0.3 | 0.078 | > 1.2 | 0.035 | > 0.15 |  |
| Nc1nc(N)c(C2CC2)c(OCCOCP(=O)(O)O)n1 |  |  | > 300 |  |  |  | > 0.3 | > 0.3 |  | > 1.12 |  | > 1.2 |
| Nc1nc(N)n(CCOCP(=O)(O)O)c(=O)c1C1CC1 | > 0.15 | > 0.15 | > 300 |  | > 1.2 | > 1.2 | > 0.3 | > 0.3 | > 1.2 | > 1.12 |  |  |
| N#CCc1c(N)nc(N)n(CCOCP(=O)(O)O)c1=O | 0.084 | > 0.15 | > 300 | > 0.15 | > 1.2 | > 1.2 | > 0.3 | > 0.3 | > 1.2 | 0.3 | > 0.15 |  |
| Cc1c(N)nc(N)n(CCOCP(=O)(O)O)c1=O | > 0.15 | > 0.15 | > 300 |  | > 1.2 | > 1.2 | > 0.3 | > 0.3 | > 1.2 | > 1.12 |  |  |
| Nc1ncnc2c1ncn2CCOCP(=O)(O)O [ADEFOVIR] |  | 0.1 | 56 | 0.27 | 0.024 | > 0.17 | 0.0033 | 0.0066 | 0.024 | 0.0022 |  |  |
| C[C@H](Cn1cnc2c(N)ncnc21)OCP(=O)(O)O [TENOFOVIR ANHYDROUS] | 0.17 | > 0.17 | 410 | > 0.17 | > 0.17 | > 0.17 | 0.0012 | 0.0014 | > 0.17 | 0.0046 |  |  |
